# Screening results: PubChem BioAssay, several laboratories
# RGS16-Gao – RGS16-Galphao interaction regulator (human); bead-based flow cytometry RGS16-Galphao binding, fluorescence; actives lie on both sides; O15492+P09471; binding response (% of control), % at 10 µM; hit rate 0.38% among 220,000;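 also: Galphao activated by GDP with aluminum fluoride before binding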
# Target sequence (O15492 whole entry, looked up): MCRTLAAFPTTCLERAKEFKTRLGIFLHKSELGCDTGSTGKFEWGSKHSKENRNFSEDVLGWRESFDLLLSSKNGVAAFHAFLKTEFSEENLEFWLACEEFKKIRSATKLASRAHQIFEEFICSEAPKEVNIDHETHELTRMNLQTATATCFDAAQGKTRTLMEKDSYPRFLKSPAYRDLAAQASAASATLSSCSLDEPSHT
# Target sequence (P09471 whole entry, looked up): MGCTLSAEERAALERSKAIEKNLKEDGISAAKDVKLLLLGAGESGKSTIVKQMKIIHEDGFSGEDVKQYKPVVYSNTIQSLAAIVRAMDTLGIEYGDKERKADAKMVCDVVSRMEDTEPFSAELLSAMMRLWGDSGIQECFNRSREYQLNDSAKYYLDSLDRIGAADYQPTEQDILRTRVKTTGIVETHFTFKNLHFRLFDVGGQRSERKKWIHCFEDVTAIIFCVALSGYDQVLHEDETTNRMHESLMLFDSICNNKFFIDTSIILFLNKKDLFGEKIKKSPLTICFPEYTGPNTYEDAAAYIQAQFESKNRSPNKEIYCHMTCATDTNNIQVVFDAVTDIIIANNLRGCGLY
# RGS8-Gao reg – modulates binding of RGS8 to human Galphao; AID 1423; response (percent of control binding), % at 10 µM; multiplexed bead flow cytometry; actives lie on both sides; hit rate 0.34% among 220,000; in the data active = response below about 60% or above about 140%; inactive = in between;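 also: Galphao activated as the GDP aluminium fluoride complex binding bead-coupled RGS8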
# Target sequence (P09471 whole entry, looked up): as above
# Biofilm kill mix – mixture kills Candida albicans biofilm cells; C. albicans biofilm persisters + clotrimazole, fluorescence viability; primary screen in compound mixtures of four per well; inhibition, % at 7.6 µM; hit rate 0.02% among 120,000; AID 1242;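 active = inhibition above 30.3% in the primary screen of four-compound pools, then above 30% when the compound was retested; inconclusive = passed the primary limit but could not be retested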;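 also: compounds exposed to preformed 24 h biofilms for 48 h; 0% = untreated biofilm control and 100% = clotrimazole plus chlorhexidine kill blank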
#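 Assay system: C. albicans biofilms / Medium: RPMI/MOPS medium, pH 7.0 / Schedule: biofilm formation 24 h, compound exposure 48 h, 37 °C / Measured by: Alamar Blue fluorescence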
# RGS4-Gao reg – modulates binding of RGS4 to human Galphao. P09471. Multiplexed bead flow cytometry; actives lie on both sides. binding response (% of control), % at 10 µM. hit rate 0.33% among 220,000; in the data active = binding response below about 49% or above about 150%; inactive = in between;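 also: fluorescent Galphao activated with aluminum fluoride binding bead-coupled RGS4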
# RGS7-Gao reg – regulators of human RGS7-Galphao interaction | P09471 | Multiplexed bead flow cytometry, RGS7-Galphao binding; actives lie on both sides | binding response (% of control), % at 10 µM | hit rate 0.35% among 220,000; in the data active = binding response below about 49% or above about 150%; inconclusive = no clear call, values can overlap the other calls; inactive = in between;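 also: fluorescent Galphao held in activated GDP-AlF4 state binding bead-coupled RGS7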
# RGS4-Gao HTS – RGS4-Galphao interaction regulator (human); hit rate 99% among 1,600; shares compounds with RGS16-Gao; RGS4–Galpha-o binding response, % at 10 µM; multiplexed bead flow cytometry, RGS–Galpha-o binding;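 also: fluorescently labeled Galpha-o bound to GDP with aluminium fluoride binding biotinylated RGS beads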
# Avidin counter – biotin-avidin bead binding disruption counter-screen. shares compounds with RGS16-Gao. streptavidin beads, fluorescein-biotin binding, flow cytometry. inhibition, % at 10 µM. 1,700 tested, under 10 active. AID 1783;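 active = inhibition above 50%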;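 also: median green fluorescence of gated singlet beads compared with DMSO control wells; 0% = DMSO wells and 100% = complete loss of bead fluorescence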
# RGS8-Gao single – confirmation of regulators of human RGS8-Galphao interaction; shares compounds with RGS16-Gao; binding response (% of control), % at 10 µM; hit rate 3% among 1,700; AID 1836; bead-based flow cytometry RGS8-Galphao binding, fluorescence; actives lie on both sides; in the data active = binding response below about 72% or above about 130%; inactive = in between;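 also: Galphao activated as GDP AlF4 complex before binding bead RGS8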
# RGS7-Gao single – confirmation of regulators of human RGS7-Galphao interaction; shares compounds with RGS16-Gao; response (percent of control binding), % at 10 µM; AID 1837; hit rate 7.8% among 1,700; bead-based flow cytometry RGS7-Galphao binding; actives lie on both sides; in the data active = response below about 75% or above about 130%; inactive = in between;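 also: fluorescent Galphao activated with GDP and aluminum fluoride binding bead-coupled RGS7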
# RGS16-Gao conf – RGS16-Galphao interaction regulation, single point confirmation; shares compounds with RGS16-Gao; bead-based flow cytometry, RGS16-Galphao binding; actives lie on both sides; response (% of control binding), % at 10 µM; hit rate 4% among 1,700; AID 1838; in the data active = response below about 74% or above about 130%; inactive = in between;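 also: Galphao activated as the GDP aluminium fluoride complex binding bead-coupled RGS16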
# RGS4-Gao single – confirmation of regulators of human RGS4-Galphao interaction; RGS4-Galphao binding, multiplexed bead flow cytometry; actives lie on both sides; binding response (% of control), % at 10 µM; hit rate 4% among 1,700; shares compounds with RGS16-Gao; in the data active = binding response below about 74% or above about 130%; inactive = in between
# RGS19-Gao conf – confirmation of regulators of human RGS19-Galphao interaction | hit rate 5% among 1,700 | bead-based flow cytometry RGS19-Galphao binding; actives lie on both sides | response (percent of control binding), % at 10 µM | shares compounds with RGS16-Gao; in the data active = response below about 50% or above about 160%; inactive = in between;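 also: 100% = no compound control and 0% = blank background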
# Active calls of the source: *; i = inactive; ? = inconclusive; / = not tested or not shown; [ ] = dose if it differs, or a comment. Most compounds without a hit are left out; they make up all but 0.74% or so of the library. Unless noted, no rule for the calls is given here.
SMILES,RGS16-Gao,RGS8-Gao reg,Biofilm kill mix,RGS4-Gao reg,RGS7-Gao reg,Avidin counter,RGS8-Gao single,RGS7-Gao single,RGS16-Gao conf,RGS4-Gao single,RGS19-Gao conf,others
Cc1cc(C)c(S(=O)(=O)/N=C2/C=C(Sc3ncn[nH]3)C(=O)c3ccccc32)cc1C,-0.4*,60,20,90,84,/,/,/,/,/,/,RGS4-Gao HTS=90*
COc1ccccc1NC(=O)CCC(=O)N/N=C(/C)c1ccc(C)cc1,16*,80,18,90,93,2,104,100,104,102,100,RGS4-Gao HTS=90*
O=C(Cc1csc(N2CCOCC2)n1)N/N=C/c1ccc(O)c(O)c1O,49,57*,17,66,?,i,72*,68*,70*,79,37*,RGS4-Gao HTS=66*
COc1cc(OC)nc(Oc2cc(/C=N/O)ccc2OC)n1,99,98,7,102,?,/,/,/,/,/,/,
CCCCn1c(-c2csc(C(C)C)c2)n[nH]c1=S,38,76,8,99,100,-1,102,109,104,102,101,
COc1ccc(N(C(=O)/C=C/c2ccccc2)C2=CC3CCC(C2)N3C)cc1 (stereo not drawn),100,100,21,97,?,/,/,/,/,/,/,
COc1ccc(NC(=O)Nc2nnc(-c3ccccc3SCc3ccccc3)s2)cc1,/,/,/,/,/,0,103,104,105,103,104,
Cc1nc2ccccc2n1CCCOc1ccccc1,108,103,11,102,102,/,/,/,/,/,/,
COc1cccc(C2C([N+](=O)[O-])=C(N)Oc3cc(C)oc(=O)c32)c1 (stereo not drawn),100,101,30,104,?,/,/,/,/,/,/,
Cc1ccc(S(=O)(=O)NCC2CCC(C(=O)NCc3ccc4c(c3)OCO4)CC2)cc1 (stereo not drawn),150,/,/,137,/,1,99,90,97,100,98,
O=S(=O)(N/N=C/c1ccc(F)cc1)c1ccccc1,104,103,7,98,102,/,/,/,/,/,/,
C=C(C)c1cccc(C(C)(C)NC(=O)N2CCCCC2CC)c1 (stereo not drawn),404,172*[activator],/,142,124,/,/,/,/,/,/,RGS4-Gao HTS=142*
Cc1ccc(/C=N/NC(=O)c2ccc3nc[nH]c3c2)o1,92,95,16,156*[activator],?,3,98,90,98,96,78,
OCCCN1CCN(CCCOc2ccccc2-c2ccccc2)CC1,179*[activator],116,8,107,110,1,102,103,104,104,95,RGS4-Gao HTS=107*
O=C1CCCCc2sc(Br)c([N+](=O)[O-])c2N1,93,100,34,102,?,/,/,/,/,/,/,
Cc1ccc(CN2CCN(/N=C/c3cccnc3)CC2)cc1,260*[activator],125,25,110,110,3,99,100,99,98,85,RGS4-Gao HTS=110*
Cc1ccc2nc(NC(=O)C3CCCN3C(=O)OC(C)(C)C)sc2c1 (stereo not drawn),94,95,-4,92,94,/,/,/,/,/,/,
Cc1ccc(-n2c3c(c(=O)[nH]c2=O)C(NS(=O)(=O)c2ccc(C)cc2)(C(F)(F)F)C(=O)N3)cc1 (stereo not drawn),103,102,/,100,101,/,/,/,/,/,/,
CC1CC2=C(C(=O)O1)C(C)Nc1ccccc1N2 (stereo not drawn),22*,85,22,86,87,-1,102,99,102,101,83,RGS4-Gao HTS=86*
O/N=C/c1ccc(OCc2ccccc2)c(Br)c1,3.0*,74,1,84,82,-2,101,104,100,103,106,RGS4-Gao HTS=84*
Cc1ccc(-n2c(C)cc(C(=O)COc3c(CO)cc(F)cc3CO)c2C)cc1C,332,153*[activator],14,116,115,2,105,104,104,103,108,RGS4-Gao HTS=116*
CCS(=O)(=O)c1ccc2c(c1)N(S(=O)(=O)c1ccc(Cl)cc1)CC(C(=O)O)O2 (stereo not drawn),99,100,9,103,?,/,/,/,/,/,/,
Cc1cc(C)cc(N(C(=O)Cc2cccs2)C(C(=O)NC2CCCC2)c2ccc(C)o2)c1 (stereo not drawn),/,/,/,/,/,-1,96,92,93,93,81,
CC1=C/C(=N\NC(=S)Nc2cccnc2)CC(C)(C)C1,101,102,10,103,?,/,/,/,/,/,/,
CC1(C)CC(C2N3CC4(C)CN2CC(C)(C3)C4=O)CCO1 (stereo not drawn),278,147*[activator],/,115,119,0,101,103,104,103,94,RGS4-Gao HTS=115*
SMILES,RGS16-Gao,RGS8-Gao reg,Biofilm kill mix,RGS4-Gao reg,RGS7-Gao reg,Avidin counter,RGS8-Gao single,RGS7-Gao single,RGS16-Gao conf,RGS4-Gao single,RGS19-Gao conf,others
Cc1cccc(N2CN(Cc3cccnc3)CNC2=S)c1,105,104,10,99,98,/,/,/,/,/,/,
COc1ccc(-c2nnc(SCc3nc4ccccc4c(=O)[nH]3)o2)cc1,103,101,13,106,?,/,/,/,/,/,/,
CC(=O)NC(C)c1ccc(Cl)c(Cl)c1 (stereo not drawn),i,156*[activator],/,139,133,/,/,/,/,/,/,RGS4-Gao HTS=139*
O=c1[nH]c(=O)n(Cc2ccco2)c2c1C(C(F)(F)F)(C(F)(F)F)N=C(c1ccc(F)cc1)N2,98,106,/,98,104,/,/,/,/,/,/,
CC1CCCC(NC(=O)CCCn2c(=O)[nH]c3cc(Cl)ccc3c2=O)C1C (stereo not drawn),204*[activator],110,/,212*[activator],176*[activator],1,105,102,105,104,107,
NC(=O)CSc1nnc(-c2ccc(S(=O)(=O)N3CCCCC3)cc2)n1-c1ccccc1,335*[activator],114,/,125,111,1,106,98,106,105,105,RGS4-Gao HTS=125*
CC(=O)c1sc(Nc2nc3cc4c(cc3s2)OCO4)nc1C,95,95,19,98,95,/,/,/,/,/,/,
O=C(NN1CCCCC1)c1ccc(COc2ccc(Cl)cc2)cc1,100,96,14,97,87,/,/,/,/,/,/,
O=C(NC1CCN(Cc2ccccc2)CC1)c1ccc2c(c1)[nH]c(=O)n2Cc1ccc(F)cc1,99,102,14,98,99,/,/,/,/,/,/,
COC(=O)c1ccccc1NC(=S)N(Cc1ccc2c(c1)OCO2)Cc1cc2cc(C)ccc2[nH]c1=O,264*[activator],128,18,107,113,-1,101,101,100,100,88,RGS4-Gao HTS=107*
